Source: PubChem
SR-BI DiI-HDL act – SR-BI HDL lipid transfer activation; CHO ldlA[mSR-BI] cells, DiI-HDL uptake fluorescence, 3 h; 100 = double the neutral-control signal; activation, % at 12.5 µM; 0.096% of 320,000 active;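 active = mean replicate activation of at least 60% and every replicate at or above 60%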;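 also: 0% = median plate neutral-control signal and 100% = twice that signal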
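Test system: SR-BI-overexpressing, LDLR-lacking CHO cells. Measured by: DiI fluorescence, bottom read. Medium: Ham's F12 with 0.5% BSA, HEPES 25 mM, pH 7.4. Timing: 3 h uptake period with compound, 37 °C.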
CAL PDZ FP-1 – blocks peptide binding to the human CAL PDZ domain; 0.92% of 300,000 active; purified CAL PDZ, TMR-peptide fluorescence polarization, 1 h; Q9HD26; inhibition, % at 24.9 µM;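 active = mean inhibition of at least 30% with at least half of replicates also reaching 30%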;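 also: 0% = DMSO neutral control and 100% = excess unlabeled competitor peptide PRC23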
ATG4B inhibitor – inhibitors of human ATG4B cysteine protease | Q9Y4P1 | ATG4B cleavage of LC3-PLA2, NBD-HPC fluorescence, 1 h | inhibition, % at 8.33 µM | 0.51% of 340,000 active; in the data active = inhibition above about 40%
CAL PDZ FP-2 – human CAL PDZ-peptide interaction inhibition | Q9HD26 | purified CAL PDZ, TMR-peptide fluorescence polarization, 1 h | inhibition, % at 20 µM | 0.02% of 330,000 active | AID 504414;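 active = highest replicate inhibition of at least 40%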;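 also: plate controls were DMSO neutral control wells for no effect and unlabeled competitor peptide control wells for full effect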
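System: tagged CAL PDZ domain. Schedule: 1 h room-temperature incubation prior to read. Signal: fluorescence polarization (mP). Measure: percent inhibition from loss of millipolarization.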
SR-BI HDL uptake – inhibitors of mouse SR-BI mediated HDL lipid uptake; Q61009; ldlA[mSR-BI] CHO cells, DiI-HDL uptake fluorescence, 3 h; inhibition, % at 12.5 µM; 0.96% of 320,000 active; AID 488896;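 active = mean replicate inhibition of at least 70% and a set share of replicates each scoring 70 or more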;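 also: 0% = median of neutral control wells and 100% = median of positive control wells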
Target sequence (Q61009 whole entry, looked up): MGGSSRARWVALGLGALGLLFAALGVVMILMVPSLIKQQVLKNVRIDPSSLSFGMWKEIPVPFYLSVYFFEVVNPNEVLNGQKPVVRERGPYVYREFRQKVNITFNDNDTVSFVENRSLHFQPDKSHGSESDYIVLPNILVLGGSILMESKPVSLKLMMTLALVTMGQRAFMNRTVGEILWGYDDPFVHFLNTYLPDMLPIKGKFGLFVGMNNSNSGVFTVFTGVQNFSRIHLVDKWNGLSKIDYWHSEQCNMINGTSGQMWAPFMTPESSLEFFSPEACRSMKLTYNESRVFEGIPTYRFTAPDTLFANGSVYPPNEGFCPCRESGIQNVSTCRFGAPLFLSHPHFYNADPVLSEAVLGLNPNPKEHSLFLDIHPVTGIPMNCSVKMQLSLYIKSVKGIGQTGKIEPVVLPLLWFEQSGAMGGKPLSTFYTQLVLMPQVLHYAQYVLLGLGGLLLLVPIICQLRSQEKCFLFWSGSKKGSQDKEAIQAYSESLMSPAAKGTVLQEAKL
Starred values were filed as active, the others as inactive; nt = not tested or not shown; ! = repeats disagree. A selection: hits, their analogues and other compounds. The true share with any hit is near 2.3%.

SMILES | SR-BI DiI-HDL act | CAL PDZ FP-1 | ATG4B inhibitor | CAL PDZ FP-2 | SR-BI HDL uptake
Cc1cc(NC(=O)CCC(=O)N(Cc2ccco2)C(C(=O)NC2CCCC2)c2ccccc2C)no1 (configuration not stated) | 4.7 | -4.7 | -8.0 | -0.2 | -4.7
COc1ccc(CN(C(=O)c2ccco2)c2ccc(C)c(C)c2)cc1 | 13.9 | 30.9* | 3.2 | -0.2 | -13.9
CC(C)=C(NC(=O)c1ccccc1)C(=O)NCCc1nc2ccccc2[nH]1 | -5.9 | 37.6* | -7.0 | -0.3 | 5.9
CN(C)S(=O)(=O)c1cccc(NC(=O)c2cccc(S(=O)(=O)N3CCCCCC3)c2)c1 | -77.0 | -0.3 | -14.6 | -4.9 | 77.0*
CNC(=O)c1nc(C)c(C2(C)CC(c3ccccc3)=NO2)s1 (configuration not stated) | 10.4 | 28.3 | -0.5 | -0.6 | -10.3
CCOC(=O)c1cnn(-c2ccccc2)c1N | 15.9 | 1.7 | 3.6 | -1.6 | -15.9
Cc1ccc(Cc2cnc(N3C(=N)SC(C)C3=O)s2)cc1 (configuration not stated) | 10.3 | 0.4 | 2.4 | -1.7 | -10.3
C=Cc1c(C)c2cc3[nH]c(cc4nc(cc5nc(cc1[nH]2)C(C)=C5CCC(=O)O)C(CCC(=O)O)=C4C)c(C)c3C=C | -39.5 | -3.3 | 48.2*! | -0.1 | 39.5
[O-]/C(=C(\C(=S)NCc1ccccc1)[n+]1ccccc1)c1ccc(Cl)s1 | -17.2 | 7.3 | -4.1 | -0.8 | 17.2
CCN(CC)c1ccc(/C=N/NC(=O)c2cccc(S(=O)(=O)Nc3ccccc3OC)c2)c(O)c1 | -132.0 | -2.4 | -5.9 | -0.6 | 132.0*
C=CCNCCCCOc1ccc(OCC)cc1 | 4.8 | 44.8* | -9.0 | nt | -4.8
CCc1ccc(/C=N/NC(=O)c2cc(C3CC3)nc3ccc(Br)cc23)s1 | -87.1 | nt | 7.6 | -0.1 | 87.1*
Cc1noc(C)c1NC(=O)Nc1cccc2c1O[C@H](CN(C)C(=O)NC1CCCCC1)[C@@H](C)CN([C@H](C)CO)C2=O | -46.5 | 1.2 | -14.6 | -1.1 | 46.5
O=C(Nc1ccc(Cl)c(Cl)c1)Nc1ccccc1O | -77.9 | -2.9 | 9.4 | 0.3 | 77.9*
COc1cccc(NC(=O)c2ccnc(N3CCC(C(=O)NCc4ccccc4OC)CC3)c2)c1 | -87.5 | 1.4 | -15.1 | -1.2 | 87.5*
CNC(=O)Cn1nc(C)c(S(=O)(=O)N2CCOCC2)c1C | 20.4 | 49.9* | -1.6 | -0.9 | -20.4
CC(=O)Nc1ccc(C(=O)N/N=C/c2ccccc2OC(=O)c2ccc(Cl)cc2)cc1 | -52.4 | -11.6 | -25.9 | -6.5 | 52.4
COc1cc(CCCN2CCNC[C@@H]2Cc2ccccc2)cc(OC)c1OC | 17.1 | -0.7 | -9.0 | 0.7 | -17.1
CC(O)CC(C)O (configuration not stated) | 4.3 | 1.4 | 2.5 | -0.3 | -4.3
Nc1[nH]nc2nc3ccccc3cc12 | 12.2 | 46.6* | -3.3 | -0.3 | -12.2
CCOc1cc(/C=C/c2ccc3cccc([N+](=O)[O-])c3n2)ccc1OCC(=O)N(C)C | -83.3 | -1.6 | -15.8 | -2.8 | 83.3*
O=C(N/N=C/c1ccc(OCc2ccc(F)cc2)cc1)c1ccccc1 | -39.0 | 5.2 | -6.3 | -3.8 | 39.0
Cc1ccc(CNS(=O)(=O)c2c(C(=O)N3CCCCCC3)c(C)n(C)c2C)cc1 | 7.2 | 75.6* | -0.4 | -1.2 | -7.2
O=c1c2ccccc2c(-c2cccc(C(F)(F)F)c2)nn1-c1ccccc1 | -16.7 | -1.7 | 12.3 | -1.4 | 16.7
COc1cccc(NC(=O)CN(C)C(=O)c2cccc(S(=O)(=O)Nc3ccccc3OC)c2)c1 | -41.2 | 0.7 | -4.7 | -1.2 | 41.2
SMILES | SR-BI DiI-HDL act | CAL PDZ FP-1 | ATG4B inhibitor | CAL PDZ FP-2 | SR-BI HDL uptake
CCN(C(=O)Cn1cc(C(=O)C(=O)N2CCOCC2)c2ccccc21)c1ccccc1 | 20.4 | -6.9 | -3.4 | -2.1 | -20.4
CC(C)(COC(=O)c1ccccc1)N1CC2CCC(C1)O2 | -6.5 | -1.1 | 9.8 | -0.2 | 6.5
CCN(C(=O)COC(=O)COc1ccccc1Cl)c1c(N)n(Cc2ccccc2)c(=O)[nH]c1=O | -20.9 | -3.0 | -7.3 | -1.0 | 20.9
O=C(NNC(=O)c1ccc(Br)o1)c1ccc(NC(=O)c2ccccc2)cc1 | -44.5 | 10.3 | 11.7 | -0.6 | 44.5
CCOc1ccccc1N1CCN(c2nc3ccccc3nc2C(C#N)C(=O)OC)CC1 (configuration not stated) | -75.2 | nt | 2.7 | -1.3 | 75.2*
COC(=O)[C@H](Cc1ccccc1)NC(=O)NC(C)CCc1ccccc1 (some centres not stated) | -15.8 | 42.0* | -9.9 | nt | 15.8
